Assay [1] deals with SRSF protein kinase 1 (Homo sapiens) (UniProt Q96SB4). In words: Inhibition of human recombinant SRPK1 at 15 nM related to control ULK1.
Assay [2] has as its target T1, Mitogen-activated protein kinase kinase kinase 3 (Homo sapiens) (UniProt Q99759).
T1 sequence (whole entry): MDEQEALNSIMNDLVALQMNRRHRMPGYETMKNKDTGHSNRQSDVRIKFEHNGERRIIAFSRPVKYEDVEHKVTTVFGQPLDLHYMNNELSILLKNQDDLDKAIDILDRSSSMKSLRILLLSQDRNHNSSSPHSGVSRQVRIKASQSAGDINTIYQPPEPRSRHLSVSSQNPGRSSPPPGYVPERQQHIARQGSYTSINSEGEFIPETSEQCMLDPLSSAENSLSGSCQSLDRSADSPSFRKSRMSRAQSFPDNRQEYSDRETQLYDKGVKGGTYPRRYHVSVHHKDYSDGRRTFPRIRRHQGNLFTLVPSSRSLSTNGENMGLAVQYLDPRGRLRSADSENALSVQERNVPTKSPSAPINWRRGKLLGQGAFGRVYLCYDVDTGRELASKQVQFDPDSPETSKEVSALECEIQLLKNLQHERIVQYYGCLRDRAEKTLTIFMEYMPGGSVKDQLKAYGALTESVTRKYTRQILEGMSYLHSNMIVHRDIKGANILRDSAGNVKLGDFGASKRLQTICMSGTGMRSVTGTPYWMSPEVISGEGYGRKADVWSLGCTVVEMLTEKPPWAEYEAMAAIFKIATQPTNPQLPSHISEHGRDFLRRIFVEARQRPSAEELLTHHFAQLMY
The experiment in a line: Inhibition of human recombinant MAP3K3 at 15 nM in presence of ATP by radiometric assay relative to control.

In assay [3] the target is T2, Tribbles homolog 2 (Homo sapiens) (UniProt Q92519).
T2 sequence (whole entry): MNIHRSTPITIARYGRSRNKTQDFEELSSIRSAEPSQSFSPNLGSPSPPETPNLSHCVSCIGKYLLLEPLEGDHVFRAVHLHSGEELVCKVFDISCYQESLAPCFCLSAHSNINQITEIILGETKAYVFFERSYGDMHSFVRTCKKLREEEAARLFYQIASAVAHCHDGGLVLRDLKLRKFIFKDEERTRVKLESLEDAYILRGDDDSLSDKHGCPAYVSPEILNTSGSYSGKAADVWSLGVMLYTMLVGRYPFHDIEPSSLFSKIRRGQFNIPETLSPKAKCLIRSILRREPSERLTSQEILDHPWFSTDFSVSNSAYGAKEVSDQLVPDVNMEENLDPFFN
The experiment in a line: Inhibition of human recombinant Trb2 at 15 nM related to control ULK1.

Assay [4] has as its target Tyrosine-protein kinase Blk (Homo sapiens) (UniProt P51451). In words: Inhibition of human recombinant BLK at 40 nM in presence of ATP by radiometric assay relative to control. In outline:
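Part of a radiometric in vitro activity panel of 327 recombinant human kinases. Each kinase was tested in duplicate at one inhibitor concentration. Activity remaining was expressed as a percentage of the vehicle control, and percent inhibition was taken as 100 minus that value.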

For assay [5], the target named is Serine/threonine-protein kinase WNK2 (Homo sapiens) (UniProt Q9Y3S1). In words: Inhibition of human recombinant Wnk2 at 40 nM in presence of ATP by radiometric assay relative to control.
In assay [6] the target is Myosin light chain kinase 2, skeletal/cardiac muscle (Homo sapiens) (UniProt Q9H1R3). In words: Inhibition of human recombinant skMLCK at 40 nM in presence of ATP by radiometric assay relative to control.
In assay [7] the target is T3, Serine/threonine-protein kinase Nek11 (Homo sapiens) (UniProt Q8NG66).
T3 sequence (whole entry): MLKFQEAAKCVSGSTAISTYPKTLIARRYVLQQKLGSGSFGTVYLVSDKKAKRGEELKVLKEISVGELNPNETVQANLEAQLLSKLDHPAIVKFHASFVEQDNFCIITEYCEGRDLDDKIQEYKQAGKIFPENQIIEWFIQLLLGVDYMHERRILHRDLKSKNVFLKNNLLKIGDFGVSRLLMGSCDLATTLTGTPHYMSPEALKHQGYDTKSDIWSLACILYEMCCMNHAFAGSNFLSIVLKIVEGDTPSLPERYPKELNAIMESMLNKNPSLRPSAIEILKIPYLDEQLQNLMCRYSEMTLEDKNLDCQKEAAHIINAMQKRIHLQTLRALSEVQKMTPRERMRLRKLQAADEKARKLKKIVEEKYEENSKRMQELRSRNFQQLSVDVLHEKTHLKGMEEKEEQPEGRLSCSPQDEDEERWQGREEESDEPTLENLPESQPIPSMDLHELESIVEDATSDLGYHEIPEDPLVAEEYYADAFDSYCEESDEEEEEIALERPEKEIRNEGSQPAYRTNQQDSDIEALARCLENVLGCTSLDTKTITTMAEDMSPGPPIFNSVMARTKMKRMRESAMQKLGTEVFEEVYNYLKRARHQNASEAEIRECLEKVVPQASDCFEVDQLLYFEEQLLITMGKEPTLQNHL
The experiment in a line: Inhibition of human recombinant NEK11 at 40 nM related to control ULK1.

Assay [8] addresses Cyclin-dependent kinase 9 (Homo sapiens) (UniProt P50750). The experiment in a line: Inhibition of human recombinant CDK9 at 40 nM in presence of ATP by radiometric assay relative to control.
Assay [9] deals with BDNF/NT-3 growth factors receptor (Homo sapiens) (UniProt Q16620). In words: Inhibition of human recombinant TRKB at 500 nM in presence of ATP by radiometric assay relative to control.
Assay [10] deals with Casein kinase I isoform gamma-1 (Homo sapiens) (UniProt Q9HCP0). The experiment in a line: Inhibition of human recombinant CK1g1 at 500 nM in presence of ATP by radiometric assay relative to control.
Chain of Casein kinase I isoform gamma-1 (Homo sapiens) (Q9HCP0 whole entry, looked up, canonical isoform): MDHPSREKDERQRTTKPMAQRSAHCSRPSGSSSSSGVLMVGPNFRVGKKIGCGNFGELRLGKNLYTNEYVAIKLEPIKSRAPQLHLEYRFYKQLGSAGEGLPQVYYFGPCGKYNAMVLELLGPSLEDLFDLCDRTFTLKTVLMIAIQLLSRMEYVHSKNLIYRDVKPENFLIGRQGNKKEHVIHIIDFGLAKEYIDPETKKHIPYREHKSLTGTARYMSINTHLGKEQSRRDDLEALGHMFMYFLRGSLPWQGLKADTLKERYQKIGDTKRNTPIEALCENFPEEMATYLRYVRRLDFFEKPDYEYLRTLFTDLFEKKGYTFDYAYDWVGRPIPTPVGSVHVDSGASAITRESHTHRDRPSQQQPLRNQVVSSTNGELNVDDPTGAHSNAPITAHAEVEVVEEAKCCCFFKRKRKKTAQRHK

Chain of Myosin light chain kinase 2, skeletal/cardiac muscle (Homo sapiens) (Q9H1R3 whole entry): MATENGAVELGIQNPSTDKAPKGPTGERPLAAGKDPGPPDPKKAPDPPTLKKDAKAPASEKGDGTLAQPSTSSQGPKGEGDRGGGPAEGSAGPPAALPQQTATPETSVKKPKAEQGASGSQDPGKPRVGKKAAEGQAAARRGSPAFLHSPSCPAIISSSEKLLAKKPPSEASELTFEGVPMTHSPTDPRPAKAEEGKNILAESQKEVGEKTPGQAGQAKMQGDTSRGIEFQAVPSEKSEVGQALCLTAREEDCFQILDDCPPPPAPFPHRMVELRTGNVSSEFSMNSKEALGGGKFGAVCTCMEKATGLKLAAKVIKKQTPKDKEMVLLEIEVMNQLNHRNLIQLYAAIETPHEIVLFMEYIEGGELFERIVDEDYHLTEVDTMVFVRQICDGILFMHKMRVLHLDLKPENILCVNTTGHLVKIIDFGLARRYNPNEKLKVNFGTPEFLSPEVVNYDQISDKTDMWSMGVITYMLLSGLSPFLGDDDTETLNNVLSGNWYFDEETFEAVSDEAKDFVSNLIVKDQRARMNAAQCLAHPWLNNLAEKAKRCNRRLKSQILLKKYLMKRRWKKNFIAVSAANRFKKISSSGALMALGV
Chain of Cyclin-dependent kinase 9 (Homo sapiens) (P50750 whole entry): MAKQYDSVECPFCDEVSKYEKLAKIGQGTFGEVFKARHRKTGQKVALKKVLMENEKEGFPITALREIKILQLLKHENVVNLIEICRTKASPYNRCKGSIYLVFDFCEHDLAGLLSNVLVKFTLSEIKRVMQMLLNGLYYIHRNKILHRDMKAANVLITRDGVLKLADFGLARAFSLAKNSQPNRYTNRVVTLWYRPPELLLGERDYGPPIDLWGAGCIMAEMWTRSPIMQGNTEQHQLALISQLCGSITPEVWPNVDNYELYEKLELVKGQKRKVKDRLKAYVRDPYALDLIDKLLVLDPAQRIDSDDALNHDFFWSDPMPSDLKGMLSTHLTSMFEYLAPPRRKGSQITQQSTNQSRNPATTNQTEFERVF
Chain of Tyrosine-protein kinase Blk (Homo sapiens) (P51451 2-505 limits assumed): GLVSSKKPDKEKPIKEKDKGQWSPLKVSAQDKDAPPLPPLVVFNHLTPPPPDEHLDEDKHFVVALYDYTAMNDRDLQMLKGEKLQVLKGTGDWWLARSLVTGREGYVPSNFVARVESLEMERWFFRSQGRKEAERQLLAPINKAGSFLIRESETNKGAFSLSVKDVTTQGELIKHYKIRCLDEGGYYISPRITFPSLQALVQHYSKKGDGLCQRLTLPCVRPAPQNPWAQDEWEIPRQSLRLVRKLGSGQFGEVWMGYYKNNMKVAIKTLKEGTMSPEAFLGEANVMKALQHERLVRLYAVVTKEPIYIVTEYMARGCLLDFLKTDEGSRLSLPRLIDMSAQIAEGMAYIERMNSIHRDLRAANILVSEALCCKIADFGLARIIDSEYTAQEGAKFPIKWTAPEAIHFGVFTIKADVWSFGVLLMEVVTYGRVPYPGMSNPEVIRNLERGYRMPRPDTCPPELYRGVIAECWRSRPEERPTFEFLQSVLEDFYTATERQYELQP
Chain of SRSF protein kinase 1 (Homo sapiens) (Q96SB4 whole entry): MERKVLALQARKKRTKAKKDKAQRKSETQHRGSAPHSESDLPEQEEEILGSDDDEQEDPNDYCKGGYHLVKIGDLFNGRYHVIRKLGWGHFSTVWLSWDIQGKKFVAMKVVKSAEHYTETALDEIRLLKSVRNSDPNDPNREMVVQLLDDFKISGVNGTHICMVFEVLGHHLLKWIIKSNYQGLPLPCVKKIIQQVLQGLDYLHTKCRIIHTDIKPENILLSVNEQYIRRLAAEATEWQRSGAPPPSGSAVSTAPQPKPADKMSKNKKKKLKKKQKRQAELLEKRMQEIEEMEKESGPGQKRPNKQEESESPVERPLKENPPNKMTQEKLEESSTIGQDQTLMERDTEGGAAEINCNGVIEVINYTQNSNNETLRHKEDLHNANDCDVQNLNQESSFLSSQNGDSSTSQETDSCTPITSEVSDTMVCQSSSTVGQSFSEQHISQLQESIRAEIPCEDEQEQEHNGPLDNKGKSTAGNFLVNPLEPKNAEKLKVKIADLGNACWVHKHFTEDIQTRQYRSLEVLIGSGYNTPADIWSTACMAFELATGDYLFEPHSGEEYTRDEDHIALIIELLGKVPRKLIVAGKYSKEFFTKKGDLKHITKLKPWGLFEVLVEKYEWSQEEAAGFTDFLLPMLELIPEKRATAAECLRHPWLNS
Chain of BDNF/NT-3 growth factors receptor (Homo sapiens) (Q16620 32-822 limits assumed): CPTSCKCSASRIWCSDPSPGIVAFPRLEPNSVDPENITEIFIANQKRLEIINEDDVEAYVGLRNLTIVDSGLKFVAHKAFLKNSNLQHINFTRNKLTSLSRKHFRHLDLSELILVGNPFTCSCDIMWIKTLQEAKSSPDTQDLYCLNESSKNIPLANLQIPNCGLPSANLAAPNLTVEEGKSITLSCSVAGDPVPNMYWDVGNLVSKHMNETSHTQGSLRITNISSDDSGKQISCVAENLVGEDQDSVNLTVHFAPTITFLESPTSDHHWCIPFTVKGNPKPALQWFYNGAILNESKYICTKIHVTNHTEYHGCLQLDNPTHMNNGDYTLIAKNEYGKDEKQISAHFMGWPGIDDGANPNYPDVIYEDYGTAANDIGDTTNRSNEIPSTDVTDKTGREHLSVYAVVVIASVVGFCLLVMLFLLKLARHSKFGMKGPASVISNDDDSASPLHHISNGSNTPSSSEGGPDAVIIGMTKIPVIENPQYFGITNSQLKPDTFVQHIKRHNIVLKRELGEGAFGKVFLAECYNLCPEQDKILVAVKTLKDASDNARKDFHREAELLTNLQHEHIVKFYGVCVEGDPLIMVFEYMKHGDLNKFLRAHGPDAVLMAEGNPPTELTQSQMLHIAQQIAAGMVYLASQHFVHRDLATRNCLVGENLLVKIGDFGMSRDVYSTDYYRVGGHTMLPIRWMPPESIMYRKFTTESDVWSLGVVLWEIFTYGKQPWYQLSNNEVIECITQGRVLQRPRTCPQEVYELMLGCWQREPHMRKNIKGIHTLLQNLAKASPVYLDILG

In the case of `CC(C)[C@H](NC(=O)c1cc(-c2cnn3cc(-c4ccc(OCCN5CCCCC5)cc4)cnc23)cs1)C(F)(F)F`, the fold change (FC) in [1] came out at 0; in assay [3], 0.41. Also, the inhibition (usually the percentage by which the read-out fell short of the control) in assay [2] was 3%.

Consider `O=C(N[C@@H](C1CC1)C(F)(F)F)c1cc(-c2cnn3cc(-c4ccc(F)cc4)cnc23)cs1`, for which the inhibition in assay [4] was 17%; in assay [5], 3%; in assay [6], 0%; in assay [8], 0%. The fold change (FC) in [7] was 0.11.

In the case of `CNC(=O)c1ccccc1Oc1nc(Nc2cc(OC)c(OC)c(OC)c2)ncc1Br`, the figures for the inhibition in [9] and in assay [10] were 48% and 0%, respectively.

Values taken from ChEMBL document CHEMBL5653631, “A Potent and Selective ULK1 Inhibitor Suppresses Autophagy and Sensitizes Cancer Cells to Nutrient Stress” (iScience, 2018).
